According to ChEMBL document CHEMBL3868612, “Discovery of a potent and selective ROMK inhibitor with improved pharmacokinetic properties based on an octahydropyrazino[2,1-c][1,4]oxazine scaffold” (Bioorg Med Chem Lett, 2016):

Key:
[1] = Dose normalized AUC in Sprague-Dawley rat at 1 mg/kg, po; assay type: ADME, organism-based; conditions: in vivo
[2] = Half life in Sprague-Dawley rat at 0.5 mg/kg, iv or 1 mg/kg, po; assay type: ADME, organism-based; conditions: in vivo
[3] = Oral bioavailability in Sprague-Dawley rat at 1 mg/kg; assay type: ADME, organism-based; conditions: in vivo
[4] = molecular target: T1, ATP-sensitive inward rectifier potassium channel 1 (Homo sapiens, UniProt P48048); experiment: Inhibition of human ROMK expressed in CHO cells after 6 mins at -70 mV holding potential by electrophysiology method; assay type: cell-based
T1 sequence (P48048 whole entry): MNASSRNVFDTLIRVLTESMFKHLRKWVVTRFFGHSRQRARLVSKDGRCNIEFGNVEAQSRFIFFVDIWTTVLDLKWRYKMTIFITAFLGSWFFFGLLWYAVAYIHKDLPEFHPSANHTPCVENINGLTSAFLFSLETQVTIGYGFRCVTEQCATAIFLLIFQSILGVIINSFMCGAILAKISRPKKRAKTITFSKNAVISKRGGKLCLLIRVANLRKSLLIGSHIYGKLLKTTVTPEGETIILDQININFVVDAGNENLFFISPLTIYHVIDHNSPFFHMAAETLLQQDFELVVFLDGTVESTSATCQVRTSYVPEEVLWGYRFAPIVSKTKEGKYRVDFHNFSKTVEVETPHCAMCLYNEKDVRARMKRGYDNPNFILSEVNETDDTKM

[5] = molecular target: T2, Voltage-gated inwardly rectifying potassium channel KCNH2 (Homo sapiens, UniProt Q12809); experiment: Inhibition of human ERG by electrophysiology method
T2 sequence (Q12809 whole entry): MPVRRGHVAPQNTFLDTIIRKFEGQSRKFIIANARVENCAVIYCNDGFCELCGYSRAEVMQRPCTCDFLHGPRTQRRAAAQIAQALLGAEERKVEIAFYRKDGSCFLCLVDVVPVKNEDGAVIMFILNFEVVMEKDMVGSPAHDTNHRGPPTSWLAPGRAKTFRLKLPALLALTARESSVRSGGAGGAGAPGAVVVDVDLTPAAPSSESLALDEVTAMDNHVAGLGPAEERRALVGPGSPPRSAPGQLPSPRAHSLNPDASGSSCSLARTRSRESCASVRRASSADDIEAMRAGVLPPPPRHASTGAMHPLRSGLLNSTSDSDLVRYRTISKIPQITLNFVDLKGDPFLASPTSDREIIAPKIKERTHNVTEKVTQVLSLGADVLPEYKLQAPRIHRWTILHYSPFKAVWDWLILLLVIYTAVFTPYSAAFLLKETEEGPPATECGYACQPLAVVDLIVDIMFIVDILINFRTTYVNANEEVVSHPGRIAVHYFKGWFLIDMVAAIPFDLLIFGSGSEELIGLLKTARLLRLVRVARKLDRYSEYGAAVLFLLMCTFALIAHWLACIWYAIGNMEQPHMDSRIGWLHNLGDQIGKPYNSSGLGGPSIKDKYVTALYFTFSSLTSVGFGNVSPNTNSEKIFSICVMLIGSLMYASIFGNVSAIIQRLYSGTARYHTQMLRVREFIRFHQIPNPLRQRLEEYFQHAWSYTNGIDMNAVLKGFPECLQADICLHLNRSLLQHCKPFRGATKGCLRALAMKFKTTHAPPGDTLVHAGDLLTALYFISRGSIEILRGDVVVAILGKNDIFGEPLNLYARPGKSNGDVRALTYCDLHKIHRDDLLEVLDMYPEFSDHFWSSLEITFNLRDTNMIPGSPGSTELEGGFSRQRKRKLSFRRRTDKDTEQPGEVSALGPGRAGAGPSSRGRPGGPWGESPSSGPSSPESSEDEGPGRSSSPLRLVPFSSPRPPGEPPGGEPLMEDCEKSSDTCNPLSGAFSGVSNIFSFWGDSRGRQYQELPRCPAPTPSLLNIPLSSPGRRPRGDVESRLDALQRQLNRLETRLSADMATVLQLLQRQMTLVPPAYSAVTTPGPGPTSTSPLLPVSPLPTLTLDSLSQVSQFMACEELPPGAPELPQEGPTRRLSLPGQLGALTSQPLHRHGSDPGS

[6] = molecular target: T2, Voltage-gated inwardly rectifying potassium channel KCNH2; experiment: Displacement of 35S-MK499 from human ERG expressed in HEK293 cell membranes
Summary of the method: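 Membranes were prepared from HEK-293 cells stably expressing hERG. Binding was measured as displacement of 35S-MK499.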

[7] = test system: CHO; experiment: Selectivity ratio of IC50 for displacement of 35S-MK499 from human ERG to IC50 for human ROMK expressed in CHO cells; assay type: cell-based
[8] = Dose normalized AUC in Sprague-Dawley rat at 2 mg/kg, po; assay type: ADME, organism-based; conditions: in vivo
[9] = Half life in Sprague-Dawley rat at 1 mg/kg, iv or 2 mg/kg, po; assay type: ADME, organism-based; conditions: in vivo
[10] = Oral bioavailability in Sprague-Dawley rat at 2 mg/kg; assay type: ADME, organism-based; conditions: in vivo
[11] = Half life in po dosed human; assay type: ADME, organism-based; conditions: in vivo

| SMILES | AUC/dose [1] [µM·kg·h/mg] | half-life [2] [min] | bioavailability [3] [%] | IC50 [4] [nM] | IC50 [5] [nM] | also measured |
| --- | --- | --- | --- | --- | --- | --- |
| Cc1c([C@@H]2CN3CCN(C(=O)Cc4cnc(-n5cnnn5)cn4)C[C@H]3CO2)ccc(F)c1C#N | 4.64 | 84 | 100 | 33 | 10000 | – |
| Cc1c([C@@H]2CN3CCN(C(=O)Cc4ccc(-n5cnnn5)nc4)C[C@@H]3CO2)ccc(F)c1C#N | – | – | – | 60 | > 10000 | – |
| Cc1c(C#N)cccc1[C@@H]1CN2CCN(C(=O)Cc3ccc(-n4cnnn4)nc3)C[C@H]2CO1 | – | – | – | 50 | – | – |
| O=C1OCCc2cc([C@@H]3CN4CCN(C(=O)Cc5cnc(-n6cnnn6)nc5)C[C@H]4CO3)ccc21 | 0.18 | 29.4 | 12 | 260 | > 90000 | – |
| Cc1c([C@H]2CN3CCN(C(=O)Cc4ccc(-n5cnnn5)nc4)C[C@@H]3CN2)ccc2c1COC2=O | – | – | – | 140 | – | IC50 [6]: 22000 nM; Ratio IC50 [7]: 157 |
| Cc1c([C@@H]2CN3CCN(C(=O)Cc4ccc(-n5cnnn5)nc4)C[C@@H]3CO2)ccc2c1COC2=O | 2.02 | 48 | 100 | 86 | 74900 | IC50 [6]: 59400 nM; Ratio IC50 [7]: 690 |
| Cc1c([C@@H]2CN3CCN(C(=O)Cc4ccc(-n5cnnn5)nc4)C[C@H]3CO2)ccc2c1COC2=O | 2.05 | 60 | 82 | 65 | 19700 | IC50 [6]: 21100 nM; Ratio IC50 [7]: 325 |
| Cc1c([C@@H]2CN3CCN(C(=O)Cc4ccc(-n5cnnn5)nc4)C[C@H]3CS2)ccc2c1COC2=O | – | – | – | 100 | – | IC50 [6]: 8900 nM; Ratio IC50 [7]: 89 |
| O=C(Cc1ccc(-n2cnnn2)nc1)N1CCN2C[C@H](c3ccc4nonc4c3)OC[C@@H]2C1 | – | – | – | 104 | – | – |
| O=C1OCCc2cc([C@@H]3CN4CCN(C(=O)Cc5ccc(-n6cnnn6)nc5)C[C@H]4CO3)ccc21 | 1.4 | 51 | 65 | 57 | – | – |
| O=C1OCCc2cc([C@@H]3CN4CCN(C(=O)Cc5ccc(-n6cnnn6)cc5)C[C@H]4CO3)ccc21 | – | – | – | – | > 30000 | – |
| Cc1c([C@H]2CN3CCN(C(=O)Cc4ccc(-n5cnnn5)nc4)C[C@H]3CO2)ccc2nonc12 | 1.8 | 58.2 | 100 | 83 | 10000 | – |
| Cc1c([C@H]2CN3CCN(C(=O)Cc4cnc(-n5cnnn5)nc4)C[C@H]3CO2)ccc(F)c1C#N | – | – | – | 39 | – | AUC/dose [8]: 1.01 µM·kg·h/mg; half-life [9]: 81.6 min; bioavailability [10]: 54% |
| Cc1c([C@H]2CN3CCN(C(=O)Cc4ccc(-n5cnnn5)cn4)C[C@H]3CO2)ccc(F)c1C#N | – | 57.6 | 68 | 70 | 19900 | – |
| O=C(Cc1ccc(-n2cnnn2)nc1)N1CCN2C[C@@H](c3ccc4nonc4c3)OC[C@@H]2C1 | – | – | – | 45 | – | – |
| Cc1c([C@H]2CN3CCN(C(=O)Cc4ccc(-n5cnnn5)nc4)C[C@@H]3CO2)ccc2c1COC2=O | – | – | – | 105 | – | IC50 [6]: 53400 nM; Ratio IC50 [7]: 508 |
| Cc1c(C#N)cccc1[C@@H]1CN2CCN(C(=O)Cc3ccc(-n4cnnn4)nc3)C[C@@H]2CO1 | 2 | 98.4 | 67 | 27 | 14800 | – |
| O=C1OCCc2cc([C@H]3CN4CCN(C(=O)Cc5ccc(-n6cnnn6)nc5)C[C@H]4CO3)ccc21 | – | – | – | 205 | – | – |
| Cc1cccc(Nc2ccncc2S(=O)(=O)NC(=O)NC(C)C)c1 [TORSEMIDE] | – | – | – | – | – | half-life [11]: 180 min |
| Cc1c([C@H]2CN3CCN(C(=O)Cc4ccc(-n5cnnn5)nc4)C[C@H]3CO2)ccc2c1COC2=O | 0.32 | 40.2 | 46 | 88 | 56500 | IC50 [6]: 26800 nM; Ratio IC50 [7]: 305 |
| Cc1c([C@@H]2CN3CCN(C(=O)Cc4ccc(-n5cnnn5)nc4)C[C@H]3CO2)ccc2nonc12 | – | – | – | 72 | > 10000 | – |
| Cc1c([C@@H]2CN3CCN(C(=O)Cc4ccc(-n5cnnn5)nc4)C[C@H]3CO2)ccc(F)c1C#N | 1 | 63 | 57 | 36 | 10000 | – |
| Cc1c([C@H]2CN3CCN(C(=O)Cc4ccc(-n5cnnn5)nn4)C[C@H]3CO2)ccc(F)c1C#N | – | – | – | 86 | – | – |
| Cc1c([C@@H]2CN3CCN(C(=O)Cc4cnc(-n5cnnn5)nc4)C[C@H]3CO2)ccc(F)c1C#N | – | – | – | 18 | – | – |
| Cc1c([C@H]2CN3CCN(C(=O)Cc4ccc(-n5cnnn5)nc4)C[C@H]3CO2)ccc(F)c1C#N | 1.8 | 87.6 | 69 | 41 | 12500 | – |
| Cc1c(C#N)cccc1[C@H]1CN2CCN(C(=O)Cc3ccc(-n4cnnn4)nc3)C[C@H]2CO1 | – | – | – | 112 | 17600 | – |
| Cc1c([C@H]2CN3CCN(C(=O)Cc4cnc(-n5cnnn5)cn4)C[C@H]3CO2)ccc(F)c1C#N | – | – | – | 107 | 12300 | – |
| O=C1OCCc2cc([C@H]3CN4CCN(C(=O)Cc5ccc(-n6cnnn6)nc5)C[C@@H]4CO3)ccc21 | 2.25 | 45 | 98 | 165 | – | – |
